The record followed here is paper PMC3479660 (Thrombosis and haemostasis, 2012).

Assay [1] relates to washed platelets. The format is cell-based, human. To be noted: intermediates 30 μM vs 2-MeSADP 0.04 μM.
In assay [2] the test system is human platelets. In words: LTA with PRP: LPA-stimulated platelet aggregation. The format is cell-based. To be noted: 30 μM test compound pre-incubated, LPA 10 μM. In a few lines:
(§1)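 Turbidimetric light transmission aggregometry was run on human PRP normalised to 300,000 cells/μl. Platelets were pre-treated for 5 min with 30 μM test compound, then given 10 μM LPA. Shape change was taken from the traces (n=10). Aggregation was reported as mean platelet aggregation in % (n=8).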

Assay [3] deals with human platelets. In words: LTA: 2-MeSADP-stimulated platelet aggregation. Format: cell-based. The settings on record: for effect on 2-MeSADP-stimulated platelet aggregation: 30 μM test compound, 30 nM 2-MeS-ADP, PRP. In a few lines: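 In human PRP (300,000 cells/μl), aggregation was stimulated with 2-MeSADP (30 nM) with or without 30 μM test compound. Full 2-MeSADP concentration-response curves were run alone or after pre-incubation with 15 or 30 μM test compound. Values were normalised to 2-MeSADP alone and EC50 was derived from the curves; n=6.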

Assay [4] concerns the target T1, P2Y12 receptor (Homo sapiens, UniProt Q9H244). In words: [3H]PSB-0413 radioligand competition binding, Sf9 insect cell membranes. The settings on record: for rank order of potency at labelled binding sites: unpublished data of the authors.
For assay [5], the system named is human platelets. The assay is described as follows: LTA with PRP: TRAP-mediated platelet aggregation. To be noted: 30 μM FPP, TRAP 15 μM. The format is cell-based.
Assay [6] deals with human platelets. The assay is described as follows: LTA with PRP: epinephrine-mediated platelet aggregation. The format is cell-based. The settings on record: 30 μM FPP, epinephrine 1 μM. A digest of the protocol:
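For light transmission aggregometry, human platelets were normalised to 300,000 cells/μl and exposed to 30 μM test compound before agonist. Epinephrine was added at 1 μM (n=15); the TRAP arm had n=7. Representative traces accompanied the bar data.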

Assay [7] relates to human platelets. In words: LTA with PRP: LPA-stimulated platelet shape change. Format: cell-based. A digest of the protocol: as §1
For assay [8], the target named is T1, P2Y12 receptor. The assay is described as follows: [35S]GTPγS binding in isolated platelet membranes. The format is biochemical.
Assay [9] has as its system washed platelets. The assay is described as follows: Calcium flux assay on platelets. The format is cell-based, human. The settings on record: 30 μM FPP. Background: A change in cytosolic calcium serves as a functional read-out for many receptors and channels.

T1 sequence (Q9H244 whole entry): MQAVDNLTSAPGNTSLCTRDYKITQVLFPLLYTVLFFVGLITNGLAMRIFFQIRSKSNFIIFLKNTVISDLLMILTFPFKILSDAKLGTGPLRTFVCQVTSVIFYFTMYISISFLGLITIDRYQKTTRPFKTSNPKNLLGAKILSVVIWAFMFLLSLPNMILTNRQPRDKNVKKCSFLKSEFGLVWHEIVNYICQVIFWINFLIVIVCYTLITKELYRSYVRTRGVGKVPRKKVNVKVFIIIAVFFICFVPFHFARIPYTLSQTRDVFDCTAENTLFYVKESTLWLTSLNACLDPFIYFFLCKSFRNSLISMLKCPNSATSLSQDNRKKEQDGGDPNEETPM

Take `CC(C)=CCC/C(C)=C/CC/C(C)=C/CC/C(C)=C/COP(=O)(O)OP(=O)(O)O.N.N.N` [GGPP, all trans-3,7,11,15-tetra-methyl-2,6,10,14-hexadecatetraenyl pyrophosphate ammonium salt]: the “antagonistic activity on platelets stimulated by 2-MeSADP” value (from here on “antagonistic activity”) with washed platelets [1] is given as “Only FPP displayed a statistically significant effect”.
Regarding `CC(C)=CCC/C(C)=C/COP(=O)(O)OP(=O)(O)O.N.N.N` [GPP, trans-3,7-dimethyl-2,6-octadienyl pyrophosphate ammonium salt], in the assay with washed platelets [1], the “antagonistic activity” value was “Only FPP displayed a statistically significant effect”.
Same read-out and setting: the entry for `CC(C)=CCCC(C)=CCCC(C)=CCOP(=O)(O)O.N.N` [FMP, 3,7,11-trimethyl-2,6,10-dodecatrien-1-yl monophosphate ammonium salt] is “Only FPP displayed a statistically significant effect”; for `C=C(C)CCOP(=O)(O)OP(=O)(O)O.N.N.N` [IPP, isopentenyl pyrophosphate triammonium salt] it is “Only FPP displayed a statistically significant effect”.
On to `CCCCC/C=C\C/C=C\C/C=C\C/C=C\CCCC(=O)NCC(=O)O` [NAG, N-arachidonoylglycine, reference compound], for which the “effect on LPA-stimulated platelet aggregation” value with human platelets [2] is on record as “No statistically significant inhibitory effect”. Also, the “effect on 2-MeSADP-stimulated platelet aggregation” value in the assay on human platelets [3] is recorded as “without effect”.
A word on the IC50: it is the concentration that gives 50% inhibition. Broadly, the inhibition is the relative decrease from the control value, in per cent. On to `CC(C)=CCCC(C)=CCCC(C)=CCOP(=O)(O)OP(=O)(O)O.N.N.N` [FPP, 3,7,11-Trimethyl-2,6,10-dodecatrien-1-yl pyrophosphate ammonium salt], for which, on P2Y12 receptor [4], the IC50 came to 65.8 µM and the “extent of inhibition of [3H]PSB-0413 binding” value was “partial inhibition”. In addition, the “maximal inhibition of [3H]PSB-0413 binding” value at P2Y12 receptor [4] (very high concentrations) was 30–40%. Moreover, the “effect on TRAP-stimulated platelet aggregation” value in the assay with human platelets [5] is “unaffected”. For the same molecule, the “antagonistic activity” value in the assay with washed platelets [1] is listed as “statistically significant effect”. Also, in the assay on human platelets [6], the “effect on epinephrine-stimulated platelet aggregation” value was “unaffected”. Moreover, the “effect on LPA-stimulated platelet shape change” value in the assay with human platelets [7] (30 μM FPP, 10 μM LPA, p=0.017) is given as “potentiated”. In addition, the “platelet shape change, compound alone” value in the assay with human platelets [7] (FPP alone) was “unable to show an effect”. Also, the IC50 on P2Y12 receptor [8] was determined as 45 µM. Besides, on P2Y12 receptor [8] (FPP 1 M alone (so in the source)), the “effect of compound alone on [35S]GTPγS binding” value is “small, but significant, increase”. Moreover, on P2Y12 receptor [8] (platelet membranes), the “concentrations at which FPP independently stimulated [35S]GTPγS binding” value is “below 6 μM”. In addition, in the assay on human platelets [2], the “effect on LPA-stimulated platelet aggregation” value is reported as “no effect”. Moreover, the “effect on ADP-stimulated calcium signalling” value in the assay with washed platelets [9] (5 μM ADP) is “no statistical significance”. Further, the “effect on thrombin-stimulated calcium signalling” value in the assay on washed platelets [9] (thrombin 0.5 U/ml) is on record as “no statistical significance”. Further, the “effect on 2-MeSADP-stimulated platelet aggregation” value in the assay with human platelets [3] is on record as “clear, concentration-dependent inhibition”. Moreover, the inhibition at 10 µM in the assay on human platelets [3] (Homo sapiens, Platelet, read-out: inhibition of 2-MeSADP-stimulated aggregation) was 40 ± 5%.
For `CC(C)=CCOP(=O)(O)OP(=O)(O)O.N.N.N` [DMAPP, γ,γ-dimethylallyl pyrophosphate triammonium salt], the “antagonistic activity” value in the assay with washed platelets [1] is “Only FPP displayed a statistically significant effect”.
Turning to `CCCSc1nc(N[C@@H]2C[C@H]2c2ccc(F)c(F)c2)c2nnn([C@@H]3C[C@H](OCCO)[C@@H](O)[C@H]3O)c2n1` [ticagrelor, Ticagrelor, reference compound], the “effect on 2-MeSADP dose response curve of [35S]GTPγS binding” value on P2Y12 receptor [8] (60 nM ticagrelor) is given as “right-shifted the dose response curve”. In addition, the “effect on FPP-stimulated [35S]GTPγS binding” value on P2Y12 receptor [8] (10 μM ticagrelor) is “readily blocked”.
Turning to `Nc1c(S(=O)(=O)[O-])cc(Nc2ccc(Nc3ccccc3)c(S(=O)(=O)[O-])c2)c2c1C(=O)c1ccccc1C2=O.[Na+].[Na+]` [PSB-0739, 1-amino-4-[4-phenylamino-sulfophenylamino]-9,10-dioxo-9,10-dihydroanthracene-2-sulfonic acid disodium salt], on P2Y12 receptor [4], the “extent of inhibition of [3H]PSB-0413 binding” value is on record as “complete inhibition” and the “rank order of potency at labelled binding sites” value was “PSB-0739 ([21], [22]). >2-methylthio-ADP > ADP”.
With `Nc1ncnc2c1ncn2[C@@H]1O[C@H](COP(=O)(O)OP(=O)(O)O)[C@@H](O)[C@H]1O` [ADP, adenosine diphosphate], at P2Y12 receptor [4], the “extent of inhibition of [3H]PSB-0413 binding” value is on record as “complete inhibition” and the “rank order of potency at labelled binding sites” value was “PSB-0739 ([21], [22]). >2-methylthio-ADP > ADP”.
